Screening data from PubChem.
Pf Dd2 growth – inhibitors of Plasmodium falciparum Dd2 growth; activity change, % at 10 µM; actives 2.3% (n = 94,000); P. falciparum Dd2 growth, SYBR Green, 72 h; stronger effect = lower value; in the data active = activity change below about -80%
T cruzi growth – T. cruzi proliferation inhibition; T. cruzi beta-gal in NIH3T3, GalScreen luminescence, 90 h; inhibition, % at 8.34 µM; actives 5.9% (n = 77,000); AID 624255;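 active = mean inhibition above about 93%, with at least 55% of replicates each passing it, limit read from the data, passing the limit was not always enough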
IDH1 R132H inh – inhibitors of human IDH1 R132H; O75874; IDH1 R132H reductase, diaphorase/resazurin fluorescence, 60 min; inhibition, % at 10 µM; actives 0.18% (n = 70,000); AID 624101; in the data active = inhibition above about 34%;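 also: 0% = DMSO and 100% = no enzyme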
GASC1 inh – blocks human GASC-1 (KDM4C) demethylase activity | Q9H3R0 | GST-KDM4C 2-372, H3K9me3 peptide, LANCE TR-FRET | inhibition, % at 12.5 µM | actives 0.15% (n = 96,000) | AID 720574;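 active = mean replicate inhibition above about 25%, with at least 55% of replicates also reaching it, limit read from the data, passing the limit was not always enough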
Target sequence (Q9H3R0 2-372 limits assumed): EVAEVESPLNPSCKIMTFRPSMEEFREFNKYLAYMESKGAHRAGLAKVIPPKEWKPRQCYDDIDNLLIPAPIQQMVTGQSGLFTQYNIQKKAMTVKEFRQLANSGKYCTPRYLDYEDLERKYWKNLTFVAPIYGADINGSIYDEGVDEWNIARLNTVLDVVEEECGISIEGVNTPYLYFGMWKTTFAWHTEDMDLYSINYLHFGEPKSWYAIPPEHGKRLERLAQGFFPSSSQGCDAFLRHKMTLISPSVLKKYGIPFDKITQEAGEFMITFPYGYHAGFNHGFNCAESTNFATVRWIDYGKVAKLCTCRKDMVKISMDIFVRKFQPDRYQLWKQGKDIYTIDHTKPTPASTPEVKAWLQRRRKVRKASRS
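Material: N-terminal GST-fused human GASC-1 (KDM4C) fragment, residues 2-372. Input: 10 nM enzyme. Incubation: enzyme reaction 30 min, then detection 60 min, both room temperature. Doses: one test concentration per compound. Read-out basis: inhibition from TR-FRET ratio decrease. Detection: LANCE TR-FRET, excitation 340 nm, emissions 618 and 671 nm.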
* hit, by the source's call; ! = not confirmed by another sample. A selection: hits, their analogues and other compounds. The true share with any hit is near 5.9%.

Screening Cn1cnc(CCNC(=O)C[C@H]2CC[C@H]3[C@@H](COC[C@@H](O)CN3C(=O)Nc3ccc(Cl)cc3)O2)c1 returned Pf Dd2 growth 8, T cruzi growth 23 and GASC1 inh -1.
Screening C[C@H](CO)N1C[C@H](C)[C@H](CN(C)Cc2ccc(C(F)(F)F)cc2)OCc2ccccc2-c2ccccc2C1=O returned Pf Dd2 growth -84* and GASC1 inh 0.
C[C@@H]1CN([C@H](C)CO)C(=O)c2cc(NC(=O)Nc3ccc(C(F)(F)F)cc3)ccc2O[C@@H](C)CCCCO[C@@H]1CN(C)S(=O)(=O)c1ccccc1 was read as Pf Dd2 growth -59, T cruzi growth 90, IDH1 R132H inh 3 and GASC1 inh 2.
COc1ccc(S(=O)(=O)N2CC[C@@H]3[C@H]2c2cc(-c4ccc(C#N)cc4)ccc2N[C@@H]3CO)cc1 was read as Pf Dd2 growth -91*, T cruzi growth 89 and GASC1 inh 0.
For COCc1cn([C@@H]2C[C@@H]3O[C@H](CO)CC[C@@H]3O[C@@H]2CCc2ccc(-c3ccc(OC)cc3)cc2)nn1 the results were Pf Dd2 growth -94*.
`C[C@H]1CCCCO[C@H](CN(C)Cc2ccccc2)[C@@H](C)CN([C@@H](C)CO)C(=O)c2cc(NS(=O)(=O)c3ccccc3)ccc2O1` gave Pf Dd2 growth -12, T cruzi growth 45, IDH1 R132H inh -1 and GASC1 inh 0.
For Cc1ccc(S(=O)(=O)N(C)C[C@@H]2OCCCC[C@@H](C)Oc3ccc(NC(=O)Nc4cccc5ccccc45)cc3C(=O)N([C@@H](C)CO)C[C@@H]2C)cc1 the results were Pf Dd2 growth -82* and GASC1 inh 2.
C[C@@H]1CN([C@@H](C)CO)C(=O)c2cccc(NC(=O)c3ccc(-c4nccs4)cc3)c2O[C@H]1CN(C)Cc1ccc(C(=O)Nc2ccccc2N)cc1 was read as Pf Dd2 growth -93*, T cruzi growth 82 and GASC1 inh -1.
`C[C@H](CO)N1C[C@H](C)[C@H](CN(C)Cc2ccccc2)Oc2ccc(NS(=O)(=O)c3ccc(F)cc3)cc2CC1=O` gave Pf Dd2 growth -41, T cruzi growth 72, IDH1 R132H inh 4 and GASC1 inh 1.
CC(C)CC#Cc1ccc2c(c1)O[C@@H](CN(C)C(=O)Cc1cccnc1)[C@H](C)CN([C@H](C)CO)S2(=O)=O was read as Pf Dd2 growth -35, IDH1 R132H inh 38* and GASC1 inh -1.
Cc1noc(C)c1S(=O)(=O)N(C)C[C@@H]1OCCCC[C@H](C)Oc2ccc(NC(=O)Nc3ccccc3)cc2C(=O)N([C@H](C)CO)C[C@H]1C was read as Pf Dd2 growth -83*, IDH1 R132H inh 0 and GASC1 inh 0.
`CS(=O)(=O)Nc1ccc2c(c1)[C@@H]1C[C@@H](CC(=O)NC3CCCCC3)O[C@@H](CO)[C@@H]1O2` gave Pf Dd2 growth -17, T cruzi growth 14, IDH1 R132H inh 3 and GASC1 inh -3.
Screening COc1ccc(C#Cc2cnc3c(c2)C(=O)N([C@H](C)CO)C[C@H](C)[C@H](CN(C)S(=O)(=O)c2cccs2)O3)cc1OC returned Pf Dd2 growth -84*!, T cruzi growth 77, IDH1 R132H inh 0 and GASC1 inh -3.
For CCC(=O)N1CCCCN2[C@H](CO)[C@H](c3ccc(C#CCOC)cc3)[C@H]2C1 the results were Pf Dd2 growth -14, T cruzi growth 64 and GASC1 inh -1.
O=C(NC1CCCCC1)N1CC2(C1)[C@H](c1ccccc1)[C@@H](CO)N2CC1CCOCC1 was read as Pf Dd2 growth 33 and GASC1 inh 1.
`COc1ccc(C#Cc2cccc(-c3nc(C(=O)Nc4ccc(-c5ccccc5)cc4)cc4c3[C@@H](CCO)N(S(=O)C(C)(C)C)C4)c2)cc1OC` (stereo partly drawn) gave Pf Dd2 growth -89* and GASC1 inh -2.
Screening O=C(C[C@@H]1CC[C@H]2[C@@H](COC[C@@H](O)CN2Cc2cccc(-c3ccncc3)c2)O1)N1CCN(c2ccccc2)CC1 returned Pf Dd2 growth -15, T cruzi growth 41 and GASC1 inh 4.
For C/C=C/c1ccc([C@@H]2[C@@H](CO)N[C@@H]2CN(C(=O)C2CCC2)C(C)C)cc1 the results were Pf Dd2 growth 15, T cruzi growth 38 and GASC1 inh 7.
`O=C(C[C@H]1CC[C@@H](NC(=O)C2CC2)[C@H](CO)O1)Nc1nccs1` gave Pf Dd2 growth 13, IDH1 R132H inh 0 and GASC1 inh 0.
